This passage reports CC50, Activity and inhibition results from ChEMBL document CHEMBL3407388, “Synthesis, anticancer activity and molecular docking studies on a series of heterocyclic trans-cyanocombretastatin analogues as antitubulin agents” (2015).

The test system of test [1] is MV4-11. The test is described as follows: Anti-leukemic activity against human MV4-11 cells assessed as cell dead after 24 to 48 hrs by annexin V-FITC/7-AAD staining-based flow cytometric analysis. The test is classed as functional. Particulars: for CC50: read-out: LD50 (the source's name). A digest of the protocol: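 MV4-11 cells grown in IMDM with 10% FBS, penicillin and streptomycin, seeded at 5 × 10^5/ml and treated. At 24 and 48 h they were stained with annexin V-FITC plus 1 μg/ml 7-AAD. Percent dead cells (annexin V+) was read by flow cytometry and expressed relative to the DMSO vehicle control.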
A general note: A flow cytometer gives signals particle by particle.

Test [2] can be described thus: (§1) Cytotoxicity against human KCL22 cells assessed as apoptotic/dead cells after 24 to 48 hrs by annexin V-FITC/7-AAD staining-based flow cytometric analysis. It is filed as functional. Particulars: KCL-22, read-out: LD50 (the source's name).
The test system of test [3] is KCL-22. Described as §1. It is filed as functional.
The test system of test [4] is Kasumi-4. Description: (§2) Cytotoxicity against human Kasumi-4 cells assessed as apoptotic/dead cells after 24 to 48 hrs by annexin V-FITC/7-AAD staining-based flow cytometric analysis. It is filed as functional.
Test [5] is described as follows: as §2. The test is classed as functional. The conditions noted are these: read-out: LD50 (the source's name).
Test [6] in a line: (§3) Cytotoxicity against human MLL-ENL cells assessed as apoptotic/dead cells after 24 to 48 hrs by annexin V-FITC/7-AAD staining-based flow cytometric analysis. The test is classed as functional. The conditions noted are these: read-out: LD50 (the source's name).
The species named for test [7] is Homo sapiens. Described as §3. The test is classed as functional.
The test system of test [8] is K562. The test is described as follows: Cytotoxicity against human K562 cells assessed as apoptotic/dead cells after 24 to 48 hrs by annexin V-FITC/7-AAD staining-based flow cytometric analysis. The test is classed as functional.
A short description of test [9]: (§4) Cytotoxicity against human TF1 cells assessed as apoptotic/dead cells after 24 to 48 hrs by annexin V-FITC/7-AAD staining-based flow cytometric analysis. The test is classed as functional. The conditions noted are these: TF-1, read-out: LD50 (the source's name).
For test [10], the system named is TF-1. Described as §4. It is filed as functional.
Test [11] concerns THP-1. Description: Cytotoxicity against human THP1 cells assessed as apoptotic/dead cells after 24 to 48 hrs by annexin V-FITC/7-AAD staining-based flow cytometric analysis. The test is classed as functional.
Test [12] has as its system HL-60. The test is described as follows: (§5) Cytotoxicity against human HL60 cells assessed as apoptotic/dead cells after 24 to 48 hrs by annexin V-FITC/7-AAD staining-based flow cytometric analysis. It is filed as functional.
The nature of test [13]: as §5. It is filed as functional. The conditions noted are these: HL-60, read-out: LD50 (the source's name).
Test [14] deals with Tubulin (Homo sapiens) (UniProt P68371+Q9H4B7+P0DPH7+P68366+Q13509+Q71U36+P04350+Q3ZCM7+P07437+P68363+Q9BQE3+Q6PEY2+Q13885+Q9BVA1+Q9BUF5). Description: Inhibition of tubulin polymerization in human MV4-11 cells at 50 nM after 2 hrs by immunoblot analysis relative to control. The test is classed as cell-based. Put shortly:
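MV4-11 AML cells were exposed for 2 h to 25, 50 or 100 nM compound. Free tubulin (supernatant) and polymerized tubulin (pellet) were separated and detected by anti-tubulin immunoblot.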

Test [15] has as its system TUR. The test is described as follows: Cytotoxicity against human TUR cells assessed as apoptotic/dead cells after 24 to 48 hrs by annexin V-FITC/7-AAD staining-based flow cytometric analysis. It is filed as functional.
The test system of test [16] is Leukemia cell. The test is described as follows: Cytotoxicity against human primary blast crisis phase of chronic myeloid leukemia cells assessed as apoptotic/dead cells at 25 to 200 nM by CD45-APC-H7/ annexin V-FITC/7-AAD staining-based flow cytometric analysis. It is filed as functional. The conditions noted are these: TDE = time-dependent effect. Put shortly: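 Cryopreserved primary blast-crisis CML samples, obtained with informed consent and IRB approval, were thawed, cultured and treated with the indicated doses. At 48 h they were stained with CD45-APC-H7, then annexin V-FITC and 7-AAD. Percent annexin V+ blasts by flow cytometry, normalized to the DMSO control.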

In test [17] the test system is MOLM-13. Description: Cytotoxicity against human MOLM13 cells assessed as apoptotic/dead cells after 24 to 48 hrs by annexin V-FITC/7-AAD staining-based flow cytometric analysis. It is filed as functional.
Test [18] can be described thus: (§6) Cytotoxicity against human KG1 cells assessed as apoptotic/dead cells after 24 to 48 hrs by annexin V-FITC/7-AAD staining-based flow cytometric analysis. It is filed as functional. Particulars: KG-1, read-out: LD50 (the source's name).
Test [19] relates to KG-1. The description is as §6. It is filed as functional.
Test [20] is described as follows: Cytotoxicity against human primary blast crisis phase of chronic myeloid leukemia cells assessed as apoptotic/dead cells at 25 nM measured at 96 hrs by CD45-APC-H7/ annexin V-FITC/7-AAD staining-based flow cytometric analysis relative to control. It is filed as functional, Leukemia cell. Put shortly: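 Thawed cryopreserved primary blast-crisis CML cells were treated and read at 24, 48 and 96 h time-points. Staining used CD45-APC-H7, annexin V-FITC and 7-AAD. Apoptotic/dead cells were scored by flow cytometry as percent annexin V+ blasts, normalized to the DMSO control.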

Test [21] has as its system Kasumi 1. The test is described as follows: Cytotoxicity against human Kasumi-1 cells assessed as apoptotic/dead cells after 24 to 48 hrs by annexin V-FITC/7-AAD staining-based flow cytometric analysis. It is filed as functional.
[22] abbreviates: read-out: LD50 (the source's name).

Where only a bound is given, the exact number is not on record here.

As to `COc1cc(OC)cc(/C(C#N)=C/c2cc3ccccc3o2)c1`, the CC50 in test [1] was determined as 1170 nM.
As for `COc1cc(/C(C#N)=C/c2cc3ccccc3s2)cc(OC)c1OC`, the CC50 in [2] amounted to 114 nM; in [5], 156 nM; in [6] it was 271 nM; in test [8] (setting [22]) it was 99.5 nM; in test [9], 79.5 nM; in test [11] (setting [22]) it was 227 nM. Further, the CC50 in [13] was 120 nM; in test [15] (setting [22]), 93 nM; in [17] (setting [22]), 83 nM; in test [18], 113 nM; in test [1] it was 18 nM; in test [21] (setting [22]), 151 nM. Moreover, the Activity entry in test [3], in [4], in [7], in test [8], in test [10] and in test [11] was “Dose-dependent effect” each time. Besides, the Activity result in [12] was “Dose-dependent effect”; in test [15] it was “Dose-dependent effect”; in [16] it was “tde”; in test [17] it was “Dose-dependent effect”; in test [19], “Dose-dependent effect”; in [20], more than 50%. Besides, the Activity entry in [21] is “Dose-dependent effect”. The inhibition – broadly, the relative decrease from the control value, in per cent – in [14] was more than 50%.
Turning to `COc1ccc(/C(C#N)=C/c2nc3ccccc3s2)cc1OC`, in test [1], the CC50 came to 1220 nM.
Take `COc1cc(/C(C#N)=C/c2csc3ccccc23)cc(OC)c1OC`: in [1], the Activity entry was “Dose-dependent effect” and the CC50 turned out to be 180 nM.
Regarding `COc1ccc(/C(C#N)=C/c2cc3ccccc3s2)cc1OC`, the CC50 in test [1] was 6060 nM.
